These results are taken from PubChem BioAssay.

Experiment [1] is described as follows: inhibitors of TNFa-induced NFkB p65 translocation, primary screen, imaging, HUVEC, MLSMR starter and 10KST1 sets (AID 438;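 active = inhibition above 20% together with a positive visual image hit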;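 note: compound added about 3h40 before a 20 min TNFalpha stimulation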;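 for inhibition: signal is the nuclear over cytoplasmic p65 intensity ratio per well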). The following applies: HUVEC TNFa-induced p65 nuclear translocation; cell count: measured here: nuclei count (cytotoxicity indicator), at 2.08 µM; inhibition: at 2 µM, stronger effect = higher value, 0% TNFa-plus-vehicle, 100% no-TNFa wells.
Experiment [2] is described as follows: inhibitors of mutant huntingtin aggregation, primary screen, imaging, exon1htt(103Q)mCFP cells, high-content imaging (AID 483).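 For nuclei count: percent of the per-plate median nuclei count of sample wells.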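 Note: compound exposure lasted 3 days before fixation.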 The conditions noted are these: exon1htt(103Q)mCFP cell line, aggregate imaging, at 2 µM; inhibition of aggregation: stronger effect = higher value; nuclei count: measured here: cell count, toxicity.
Experiment [3] in a line: inhibitors of E-selectin induction by TNFa, primary screen, imaging, HUVEC, immunofluorescence, MLSMR starter and 10KST1 sets (AID 487;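 active = visually confirmed hit in the image check and inhibition above 20%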;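 for inhibition: signal is fraction of cell area covered by stained E-selectin grains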;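 for nuclei count: 100% = median nuclei count of all wells on the same plate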). The conditions noted are these: HUVEC TNFalpha-induced E-selectin immunofluorescence imaging, at 2 µM; inhibition: stronger effect = higher value; nuclei count: measured here: cell number, toxicity.
Experiment [4] has as its target Voltage-gated potassium channel subunit beta-2 (Rattus norvegicus) (UniProt P62483). The experiment is described as follows: KvBeta enzyme negative modulators, primary screen, biochemical, NADPH fluorescence (AID 622;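 active = fluorescence slope higher than the sample average by over 3 SD, cut at about -0.22 in these data, passing the limit was not always enough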;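 note: slope of raw intensity against log time taken from 70 to 1610 s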). The following applies: recombinant KvBeta, 4-cyanobenzaldehyde reduction, at 10 µM, stronger effect = higher value.
Experiment [5] has the same target. The experiment in a line: KvBeta positive modulators, primary screen, biochemical, NADPH fluorescence (AID 623;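 active = NADPH fluorescence slope more negative than the mean of all samples by about 3 SD, 99.7% confidence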;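 note: fluorescence intensity change per second fitted from 20 to 320 s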). The following applies: Recombinant KvBeta, NADPH fluorescence decrease slope, 10 min; at 10 µM; stronger effect = lower value.
In experiment [6] the target is Muscarinic acetylcholine receptor M4 (Homo sapiens) (UniProt P08173). The experiment in a line: compounds altering M4/GIRK thallium flux, either direction, primary screen, M4 allosteric agonist project, cell-based, HEK293 M4/GIRK, BTC-AM (AID 625;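 active = fluorescence slope after compound addition differing from the mean of all tested samples at 99.7% confidence, mostly higher but some lower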;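 note: thallium influx through GIRK channels coupled to M4 in HEK293 cells with BTC-AM dye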). The following applies: at 10 µM, actives lie on both sides. The method in brief: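 Material – HEK293 cells with M4 receptor and GIRK channels · Buffer or medium – pH 7.3 thallium assay buffer · Doses – one dose, 10 µM final · Timing – cells overnight at 37 °C, BTC-AM loading 1 h, reads 2 min total · Measured by – kinetic fluorescence with BTC-AM dye · Controls – carbachol and DMSO controls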

Experiment [7] in a line: inhibitors of Sendai virus-induced IRF3 signaling, primary screen, TLR/RLR signaling modifier project, cell-based, Sendai virus stimulus, luciferase, 10K MLSCN set (AID 602276;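 active = inhibition at or above 50% at 10 µM; inactive = inhibition below 50%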;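 note: firefly luciferase from ISG56 promoter only with Renilla not read in this screen; 0% = Sendai virus plus DMSO and 100% = medium plus DMSO without virus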). The following applies: HEK293 RL24 IRF3 luciferase reporter, at 10 µM, stronger effect = higher value. (In general: A reporter such as luciferase makes a cellular process visible.)
Experiment [8] in a line: inhibitors of poly I:C-induced TLR3 signaling, primary screen, cell-based, poly I:C stimulus, luciferase, 10K MLSCN set (AID 602277;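 active = inhibition of the reporter signal at or above 50%; inactive = inhibition below 50%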). The conditions noted are these: HEK293-TLR3 RL24 IRF3 luciferase reporter, at 10 µM, stronger effect = higher value.

Calls of active or inactive are those of the source.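 Rule for the calls, unless noted: active = visual image review flags a hit and inhibition of aggregation exceeds 20%; inconclusive = visual hit but inhibition at or below 20%; inactive = no hit on visual image review.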

Chain of Voltage-gated potassium channel subunit beta-2 (Rattus norvegicus) (P62483 whole entry, looked up): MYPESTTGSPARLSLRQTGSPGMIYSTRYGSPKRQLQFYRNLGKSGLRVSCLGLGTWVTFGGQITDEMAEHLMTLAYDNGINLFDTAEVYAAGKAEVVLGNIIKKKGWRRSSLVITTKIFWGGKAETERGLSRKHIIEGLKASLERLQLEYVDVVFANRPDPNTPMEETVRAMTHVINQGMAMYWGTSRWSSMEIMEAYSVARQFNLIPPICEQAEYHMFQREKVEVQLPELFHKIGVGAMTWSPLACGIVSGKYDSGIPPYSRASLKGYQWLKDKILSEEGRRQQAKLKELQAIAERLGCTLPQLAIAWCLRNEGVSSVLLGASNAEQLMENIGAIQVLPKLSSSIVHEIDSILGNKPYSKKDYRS
Chain of Muscarinic acetylcholine receptor M4 (Homo sapiens) (P08173 whole entry, looked up): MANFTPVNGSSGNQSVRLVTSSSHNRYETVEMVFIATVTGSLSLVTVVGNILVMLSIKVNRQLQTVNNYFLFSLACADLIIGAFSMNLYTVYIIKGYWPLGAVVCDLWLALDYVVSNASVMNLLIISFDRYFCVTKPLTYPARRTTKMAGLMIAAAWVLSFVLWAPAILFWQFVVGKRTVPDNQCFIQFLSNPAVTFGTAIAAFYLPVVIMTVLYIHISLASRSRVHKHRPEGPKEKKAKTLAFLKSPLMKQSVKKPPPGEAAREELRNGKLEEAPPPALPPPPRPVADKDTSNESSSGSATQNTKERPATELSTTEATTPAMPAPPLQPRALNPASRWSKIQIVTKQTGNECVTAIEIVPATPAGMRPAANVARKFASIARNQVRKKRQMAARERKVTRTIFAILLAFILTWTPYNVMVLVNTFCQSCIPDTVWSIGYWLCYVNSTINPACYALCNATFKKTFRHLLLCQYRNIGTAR

The inhibition is the relative decrease from the control value, in per cent. Regarding `COc1ccc(C(F)(F)F)cc1NC(=O)c1nc2nc(C)cc(C(F)F)n2n1`, in experiment [1], the cell count is 800. Moreover, the inhibition in experiment [1] is 16.4% (inactive); in experiment [3], -22.3% (inactive); in experiment [7], 5.86% (inactive); in experiment [8], 10.9% (inactive). The inhibition of aggregation in experiment [2] was 14.9% (inactive). Moreover, the nuclei count in experiment [2] stood at 94.5%; in experiment [3], 103%. Besides, the fluorescence slope in experiment [4] was -0.498 (inactive); in experiment [6], 0.00547 (inactive). In experiment [5], the NADPH fluorescence slope was -2e-05 (inactive).
As for `Cc1cc(NC(=O)CSc2nnc(C3CC3)n2C)no1`, the cell count in experiment [1] was found to be 296. Further, the inhibition in experiment [1] is 1.1% (inactive); in experiment [3] it was -26.7% (inactive); in experiment [7] it was 8.69% (inactive); in experiment [8] it was 16.1% (inactive). Besides, the inhibition of aggregation in experiment [2] was 15.4% (inactive). Also, the values for the nuclei count in experiment [2] and in experiment [3] were 96.8% and 93.5%, respectively. Further, the fluorescence slope was -0.55 (inactive) in experiment [4] and 0.00523 (inactive) in experiment [6]. Besides, in experiment [5], the NADPH fluorescence slope was -7.5e-05 (inactive).
`CCN(CC)C(=O)c1ccc(NS(=O)(=O)c2ccccc2)cc1`: the cell count in experiment [1] stood at 444. The inhibition in experiment [1] is 0.9% (inactive); in experiment [3] it was -22.4% (inactive); in experiment [7], -7.99% (inactive); in experiment [8], -12.2% (inactive). In addition, in experiment [2], the inhibition of aggregation is -9.8% (inactive). For the same molecule, the results for the nuclei count in experiment [2] and in experiment [3] were 112% and 117%, respectively. The figures for the fluorescence slope in experiment [4] and in experiment [6] were -0.478 (inactive) and 0.0035 (inactive), respectively. In addition, the NADPH fluorescence slope in experiment [5] is -0.000282 (inactive).
As for `C=CCOc1ccc(/C(O)=C2\C(=O)C(=O)N(CCOC)C2c2cccnc2)cc1` (centres undefined), in experiment [1], the cell count turned out to be 640. In addition, the inhibition is 3.4% (inactive) in experiment [1], 4% (inactive) in experiment [3], 6.88% (inactive) in experiment [7] and 15.7% (inactive) in experiment [8]. The inhibition of aggregation in experiment [2] is 14.8% (inactive). For the same molecule, the nuclei count in experiment [2] is 105%; in experiment [3] it was 101%. In addition, the fluorescence slope in experiment [4] is -0.336 (inactive); in experiment [6], 0.00592 (inactive). In experiment [5], the NADPH fluorescence slope is -4.4e-05 (inactive).
On to `COc1ccc(CNc2nc(SCC(=O)NCc3ccco3)nc3ccccc23)cc1`, for which the cell count in experiment [1] was found to be 705. For the same molecule, the inhibition was 0.9% (inactive) in experiment [1], -50.5% (inactive) in experiment [3], -0.825% (inactive) in experiment [7] and 2.94% (inactive) in experiment [8]. Also, the inhibition of aggregation in experiment [2] is -24.8% (inactive). Moreover, the nuclei count is 104% in experiment [2] and 99.3% in experiment [3]. For the same molecule, the fluorescence slope in experiment [4] is -0.484 (inactive); in experiment [6] it was 0.00602 (inactive). Besides, the NADPH fluorescence slope in experiment [5] is 9.7e-05 (inactive).
Turning to `O=C(NC1CCCc2ccccc21)C1CCN(S(=O)(=O)c2cnc[nH]2)CC1` (centres undefined), the cell count in experiment [1] was 529. In addition, the inhibition is -10.3% (inactive) in experiment [1], -6.8% (inactive) in experiment [3], 4% (inactive) in experiment [7] and 19.5% (inactive) in experiment [8]. Further, the inhibition of aggregation in experiment [2] is -6.4% (inactive). For the same molecule, the nuclei count in experiment [2] worked out at 98.8%; in experiment [3], 111%. Moreover, the results for the fluorescence slope in experiment [4] and in experiment [6] were -0.566 (inactive) and 0.00517 (inactive), respectively. Further, in experiment [5], the NADPH fluorescence slope is -2.6e-05 (inactive).
In the case of `c1c2c(cc3sc(N4CCCCC4)nc13)OCCO2`, the cell count in experiment [1] is 266. In addition, the inhibition in experiment [1] was -5.8% (inactive); in experiment [3] it was 2.1% (inactive); in experiment [7], -0.203% (inactive); in experiment [8] it was -45.7% (inactive). For the same molecule, the inhibition of aggregation in experiment [2] is 14.4% (inactive). Also, the nuclei count in experiment [2] came to 87.6%; in experiment [3], 88.9%. For the same molecule, the fluorescence slope was -0.54 (inactive) in experiment [4] and 0.00468 (inactive) in experiment [6]. Besides, in experiment [5], the NADPH fluorescence slope was -9.8e-06 (inactive).
`CCc1nnc(NC(=O)CSc2nnc(Cc3ccccc3)n2-c2ccc(OC)cc2)s1`: the cell count in experiment [1] amounted to 680. In addition, the inhibition in experiment [1] is -13.4% (inactive); in experiment [3] it was 52.3% (inactive); in experiment [7] it was 10.9% (inactive); in experiment [8], 12% (inactive). In addition, the inhibition of aggregation in experiment [2] was 0.3% (inactive). In addition, the nuclei count was found to be 102% in experiment [2] and 105% in experiment [3]. The fluorescence slope in experiment [4] is -0.45 (inactive); in experiment [6], 0.00454 (inactive). For the same molecule, the NADPH fluorescence slope in experiment [5] is -5.9e-05 (inactive).
As to `O=C(O)CCC(=O)Nc1nc(-c2ccccc2)cs1`, the cell count in experiment [1] was determined as 546. Moreover, the inhibition was -24.7% (inactive) in experiment [1], 4.3% (inactive) in experiment [3], 16.3% (inactive) in experiment [7] and 23.8% (inactive) in experiment [8]. Also, the inhibition of aggregation in experiment [2] is -8.2% (inactive). For the same molecule, the nuclei count in experiment [2] is 110%; in experiment [3] it was 147%. Besides, the fluorescence slope in experiment [4] is -0.449 (inactive); in experiment [6], 0.00599 (inactive). Besides, the NADPH fluorescence slope in experiment [5] was 0.00011 (inactive).
On to `CCCn1c(=O)c2ccccc2n2c(SCc3cc(=O)n4ccsc4n3)nnc12`, for which the cell count in experiment [1] amounted to 556. In addition, the inhibition in experiment [1] is -10.8% (inactive); in experiment [3], -8.3% (inactive); in experiment [7] it was 1.22% (inactive); in experiment [8], 12% (inactive). In experiment [2], the inhibition of aggregation was -7% (inactive). The nuclei count in experiment [2] turned out to be 90.4%; in experiment [3] it was 136%. Also, the fluorescence slope in experiment [4] was -0.479 (inactive); in experiment [6], 0.00554 (inactive). In addition, in experiment [5], the NADPH fluorescence slope is 1.9e-05 (inactive).
Take `COc1ccc(OC)c(C2C3=C(CCCC3=O)Nc3c2c(=O)n(C)c(=O)n3C)c1` (centres undefined): in experiment [1], the cell count was determined as 508. Moreover, the inhibition in experiment [1] was 1.4% (inactive); in experiment [3], -15.1% (inactive); in experiment [7], 4.02% (inactive); in experiment [8], 0.406% (inactive). Besides, the inhibition of aggregation in experiment [2] is 4.8% (inactive). Moreover, the figures for the nuclei count in experiment [2] and in experiment [3] were 89.5% and 96.3%, respectively. The fluorescence slope in experiment [4] is -0.547 (inactive); in experiment [6], 0.00407 (inactive). The NADPH fluorescence slope in experiment [5] was -0.000161 (inactive).
Turning to `CCC(Sc1ccc(C(=O)O)cc1)C(=O)O` (centres undefined), in experiment [1], the cell count is 319. Further, the inhibition in experiment [1] was -1.8% (inactive); in experiment [3], -40.5% (inactive); in experiment [7], 1.75% (inactive); in experiment [8] it was 7.14% (inactive). The inhibition of aggregation in experiment [2] was -13.8% (inactive). Moreover, the figures for the nuclei count in experiment [2] and in experiment [3] were 110% and 109%, respectively. Also, the fluorescence slope in experiment [4] is -0.566 (inactive); in experiment [6], 0.0053 (inactive). In experiment [5], the NADPH fluorescence slope was -2.4e-05 (inactive).
Turning to `CC(Oc1ccc(Cl)cc1Cl)c1nc(-c2ccc(NC(=O)c3cccnc3)cc2)no1` (centres undefined), in experiment [1], the cell count was 413. Besides, the inhibition in experiment [1] is 6.5% (inactive); in experiment [3] it was -60.6% (inactive); in experiment [7], 1.84% (inactive); in experiment [8], -74.3% (inactive). Further, the inhibition of aggregation in experiment [2] was -6.9% (inactive). Besides, the nuclei count in experiment [2] came to 89.5%; in experiment [3] it was 112%. Also, the fluorescence slope in experiment [4] is -0.641 (inactive); in experiment [6], 0.00494 (inactive). For the same molecule, the NADPH fluorescence slope in experiment [5] was 4.9e-05 (inactive).
Turning to `Cn1c2ccccc2c2c(C(=O)NCCCN3CCCC3=O)cn(C3CCCCC3)c(=O)c21`, the cell count in experiment [1] was found to be 592. In addition, the inhibition is -17.5% (inactive) in experiment [1], 20.1% (inactive) in experiment [3], 9.9% (inactive) in experiment [7] and 15.9% (inactive) in experiment [8]. Moreover, in experiment [2], the inhibition of aggregation was -29.3% (inactive). The nuclei count in experiment [2] was determined as 112%; in experiment [3], 110%. For the same molecule, the fluorescence slope in experiment [4] is -0.428 (inactive); in experiment [6], 0.00608 (inactive). Besides, the NADPH fluorescence slope in experiment [5] was 3.4e-05 (inactive).
